Results taken from PubChem BioAssay AID2608 (Broad Institute, 2010).
pEC50: −log10 of the molar value.

System: BJeLR fibroblasts viability, alamar blue fluorescence, 48 h
Experiment: cytotoxicity toward RAS-transformed BJeLR fibroblasts, dose response, cell-based, alamar blue fluorescence, 48 h, powder samples (AID 2608)
Summary of the method: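 Material: BJ fibroblasts transformed with hTERT, SV40 LT/ST and HRASV12 | Amount: 1000 cells/well | Medium: DMEM/M199 growth medium supplemented with FBS | Dosing: 2-fold compound dilution series, 0.01–5.33 µg/mL final | Incubation: 48 h exposure, 37 °C, 5% CO2, ~16 h alamar blue | Signal: Alamar blue fluorescence, excitation 544 nm, emission 590 nm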

SMILES | pEC50
Cc1ccc(C2CC(c3cccs3)=NN2C(=O)CCl)cc1 (centres undefined) | 6.11
COc1ccc(CN(CCC(c2ccccc2)c2ccc(OC(C)C)cc2)C(=O)CCl)cc1OC (centres undefined) | 6.19
COc1ccc(N(C(=O)CCl)C(C(=O)NCCc2ccccc2)c2cccs2)cc1 (centres undefined) | 6.66
C=CCOc1ccccc1CN(C(=O)CCl)c1ccc2c(c1)OCO2 | 6.07
Nc1nc(CCl)nc(Nc2ccc3ccccc3c2)n1 | 7.07
CCOc1ccc(Nc2nc(N)nc(CCl)n2)cc1 | 6.65
COc1ccc(C(C(=O)NC2CCCCC2)N(C(=O)CCl)c2cccc(Cl)c2)cc1 (centres undefined) | 6.77
COC(=O)[C@@H]1Cc2c([nH]c3ccccc23)C(C)(C)N1C(=O)CCl | 6.32
COc1ccc(N(C(=O)CCl)C(C(=O)NCCc2ccccc2)c2cccs2)cc1Cl (centres undefined) | 7.59
CCCCCCCN(C(=O)CCl)c1cccc(C)c1 | 6.92
COc1ccc(C(C(=O)NC2CCCCC2)N(C(=O)CCl)c2ccc(C)cc2)cc1 (centres undefined) | 6.79
COc1cccc(N(C(=O)CCl)C(C(=O)NCCc2ccccc2)c2cccs2)c1 (centres undefined) | 6.77
Cc1ccc(N(C(=O)CCl)C(C(=O)NC2CCCCC2)c2cccnc2)cc1C (centres undefined) | 6.80
O=C(CCl)N=c1sccn1Cc1ccccc1Cl | 6.83
